# In ChEMBL document CHEMBL1134010, “Syntheses and antifungal activities of novel 3-amido bearing pseudomycin analogues” (Bioorg Med Chem Lett, 2001):
# Positions of bridges follow the written chain, without caps; N, C: chain ends. Non-standard residues stand in square brackets, D forms with d. Residues, ends and D or L forms follow the SMILES beside them. *: point of attachment. Tetradecanoyl(3R-OH) = CCCCCCCCCCC[C@@H](O)CC(=O)*; Asp(3S-OH) = N[C@H](C(=O)O)[C@H](O)C(=O)O; Thr(4-Cl) = N[C@H](C(=O)O)[C@H](O)CCl; aThr = C[C@H](O)[C@H](N)C(=O)O; dDab = NCC[C@@H](N)C(=O)O; Dab = NCC[C@H](N)C(=O)O; Dhb = C/C=C(\N)C(=O)O
# Key:
# Aspergillus fumigatus = test: In vitro minimum inhibitory concentration (MIC) against Aspergillus fumigatus.; format: functional
# In short: (§1)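 Tested against Candida albicans, Cryptococcus neoformans and Aspergillus fumigatus, with PSB as positive control. MIC is taken as the lowest drug concentration giving 90–100% inhibition of visible growth relative to drug-free controls.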
# Candida albicans [1] = test: In vitro minimum inhibitory concentration (MIC) against Candida albicans.; format: functional; in short: as §1
# Cryptococcus neoformans = test: In vitro minimum inhibitory concentration (MIC) against Cryptococcus neoformans.; format: functional; in short: as §1
# Candida albicans [2] = test: In vivo efficacy against murine Candidiasis dosed four times by intraperitoneal administration post-infection using Reed and Muench method.; format: functional; conditions: ip
# In short: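 Systemic candidiasis in mice, with PSB and amphotericin B as positive controls. Analogues were given at 20, 10 and 5 mg/kg, four doses at 0, 4, 24 and 48 post-infection. ED50 is the dose giving 50% survival relative to untreated infected animals, calculated by the Reed and Muench method.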
# Mus musculus [3] = test: Toxicity at a dose of 100 mg/kg in mice; Death; conditions: in vivo
# Mus musculus [4] = test: Toxicity at a dose of 125 mg/kg in mice; Death; conditions: in vivo
# Mus musculus [5] = test: Compound was dosed four times to outbred, male ICR mice and signs of irritation (erythema, swelling, discoloration, necrosis and tail loss) were observed in tail irritation test; Yes; format: ADME, organism-based; conditions: in vivo
Compound,MIC (Aspergillus fumigatus) [µg/mL],MIC (Candida albicans [1]) [µg/mL],MIC (Cryptococcus neoformans) [µg/mL],ED50 (Candida albicans [2]) [mg/kg],Toxicity (Mus musculus [3]),Toxicity (Mus musculus [4]),Tail vein toxicity (Mus musculus [5])
C/C=C1\NC(=O)[C@H]([C@H](C)O)NC(=O)[C@H](CCN)NC(=O)[C@H](CCCCN)NC(=O)[C@H](CC(=O)NCCC)NC(=O)[C@@H](CCN)NC(=O)[C@@H](NC(=O)C[C@H](O)CCCCCCCCCCC)COC(=O)[C@H]([C@H](O)CCl)NC(=O)[C@H]([C@H](O)C(=O)O)NC1=O,> 20,1.25,0.078,6,Death,Death,–
C/C=C1\NC(=O)[C@H]([C@@H](C)O)NC(=O)[C@H](CCN)NC(=O)[C@H](CCCCN)NC(=O)[C@H](CC(=O)N[C@@H](CCCCN)C(=O)OC)NC(=O)[C@@H](CCN)NC(=O)[C@@H](NC(=O)C[C@H](O)CCCCCCCCCCC)COC(=O)[C@H]([C@H](O)CCl)NC(=O)[C@H]([C@H](O)C(=O)O)NC1=O,> 20,1.25,< 0.01,< 5,Death,Death,–
C/C=C1\NC(=O)[C@H]([C@H](C)O)NC(=O)[C@H](CCN)NC(=O)[C@H](CCCCN)NC(=O)[C@H](CC(=O)NCCCCCCN(C)C)NC(=O)[C@@H](CCN)NC(=O)[C@@H](NC(=O)C[C@H](O)CCCCCCCCCCC)COC(=O)[C@H]([C@H](O)CCl)NC(=O)[C@H]([C@H](O)C(=O)O)NC1=O,20,5,< 0.01,< 5,–,–,–
C/C=C1\NC(=O)[C@H]([C@H](C)O)NC(=O)[C@H](CCN)NC(=O)[C@H](CCCCN)NC(=O)[C@H](CC(=O)NCCCCCCCCC)NC(=O)[C@@H](CCN)NC(=O)[C@@H](NC(=O)C[C@H](O)CCCCCCCCCCC)COC(=O)[C@H]([C@H](O)CCl)NC(=O)[C@H]([C@H](O)C(=O)O)NC1=O,> 20,20,5,> 20,–,–,–
C/C=C1\NC(=O)[C@H]([C@H](C)O)NC(=O)[C@H](CCN)NC(=O)[C@H](CCCCN)NC(=O)[C@H](CC(N)=O)NC(=O)[C@@H](CCN)NC(=O)[C@@H](NC(=O)C[C@H](O)CCCCCCCCCCC)COC(=O)[C@H]([C@H](O)CCl)NC(=O)[C@H]([C@H](O)C(=O)O)NC1=O ({Tetradecanoyl(3R-OH)}-S[dDab]NK[Dab][aThr][Dhb][Asp(3S-OH)][Thr(4-Cl)]; ester 1-C),10,2.5,< 0.01,< 0.8,–,–,Active
C/C=C1\NC(=O)[C@H]([C@H](C)O)NC(=O)[C@H](CCN)NC(=O)[C@H](CCCCN)NC(=O)[C@H](CC(=O)N(C)CCN(C)C)NC(=O)[C@@H](CCN)NC(=O)[C@@H](NC(=O)C[C@H](O)CCCCCCCCCCC)COC(=O)[C@H]([C@H](O)CCl)NC(=O)[C@H]([C@H](O)C(=O)O)NC1=O,20,5,< 0.01,4,–,–,–
C/C=C1\NC(=O)[C@H]([C@H](C)O)NC(=O)[C@H](CCN)NC(=O)[C@H](CCCCN)NC(=O)[C@H](CC(=O)NCCCC)NC(=O)[C@@H](CCN)NC(=O)[C@@H](NC(=O)C[C@H](O)CCCCCCCCCCC)COC(=O)[C@H]([C@H](O)CCl)NC(=O)[C@H]([C@H](O)C(=O)O)NC1=O,20,5,< 0.01,5.9,–,–,–
C/C=C1\NC(=O)[C@H]([C@H](C)O)NC(=O)[C@H](CCN)NC(=O)[C@H](CCCCN)NC(=O)[C@H](CC(=O)N(C)C)NC(=O)[C@@H](CCN)NC(=O)[C@@H](NC(=O)C[C@H](O)CCCCCCCCCCC)COC(=O)[C@H]([C@H](O)CCl)NC(=O)[C@H]([C@H](O)C(=O)O)NC1=O,10,10,< 0.01,< 4.5,–,–,–
C/C=C1\NC(=O)[C@H]([C@H](C)O)NC(=O)[C@H](CCN)NC(=O)[C@H](CCCCN)NC(=O)[C@H](CC(=O)NCCCCCCCC)NC(=O)[C@@H](CCN)NC(=O)[C@@H](NC(=O)C[C@H](O)CCCCCCCCCCC)COC(=O)[C@H]([C@H](O)CCl)NC(=O)[C@H]([C@H](O)C(=O)O)NC1=O,> 20,20,0.625,> 20,–,–,–
